Data as given in ChEMBL document CHEMBL1134445, “Design and synthesis of potent C(2)-symmetric diol-based HIV-1 protease inhibitors: effects of fluoro substitution” (J Med Chem, 2001).

Tests used:
[1] = target: Human immunodeficiency virus type 1 protease (Human immunodeficiency virus 1) (UniProt Q72874); assay: Anti-HIV-1 activity against mutant HIV-1 in MT-4 cells (mutation selected with compound 1); type: functional, cell-based; details: MT4
In short: (§1)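 Resistant HIV-1 IIIb raised in MT4 cells: started at sub-ED50 drug with 20-50 TCID50 virus, p24 in supernatant tracked, cell-free virus passaged at 5-fold rising drug levels until growing above 50-fold wild-type ED50; these supernatants served as stocks. ED50 then determined in MT4 cells by XTT cytopathic-effect assay.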

[2] = target: Human immunodeficiency virus type 1 protease (Human immunodeficiency virus 1) (UniProt Q72874); assay: Anti-HIV-1 activity against Wild type virus in MT-4 cells; type: functional, cell-based; details: MT4
In short: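 MT4 cells infected with HIV-1; in vitro antiviral ED50 derived from colorimetric XTT read-out of virus cytopathic effect.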

[3] = target: Human immunodeficiency virus type 1 protease (Human immunodeficiency virus 1) (UniProt Q72874); assay: Anti-HIV-1 activity against mutant HIV-1 in MT-4 cells (mutation selected with saquinavir); type: functional, cell-based; details: MT4; in short: as §1
[4] = target: Human immunodeficiency virus type 1 protease (Human immunodeficiency virus 1) (UniProt Q72874); assay: Anti-HIV-1 activity against mutant HIV-1 in MT-4 cells (mutation selected with nelfinavir); type: functional, cell-based; details: MT4; in short: as §1
[5] = target: Human immunodeficiency virus type 1 protease (Human immunodeficiency virus 1) (UniProt Q72874); assay: Anti-HIV-1 activity against mutant HIV-1 in MT-4 cells (mutation selected with ritonavir); type: functional, cell-based; details: MT4; in short: as §1
[6] = target: Human immunodeficiency virus type 1 protease (Human immunodeficiency virus 1, UniProt Q72874); assay: Inhibitory concentration against HIV-1 protease
In short: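 Recombinant HIV-1 protease, cloned and expressed in Escherichia coli; inhibition measured by fluorometric assay and reported as Ki.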

[7] = system: Human immunodeficiency virus 1; assay: Anti-HIV-1 activity against Wild type virus. in MT-4 cells; type: functional; details: Human immunodeficiency virus 1, MT4; read-out: ED50 (the source's name)
In short: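 Antiviral ED50 determined in MT4 cells infected with HIV-1; cytopathogenic effect read out by colorimetric XTT assay.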

SMILES: Cc1c(O)cccc1C(=O)N[C@@H](CSc1ccccc1)[C@H](O)CN1C[C@H]2CCCC[C@H]2C[C@H]1C(=O)NC(C)(C)C
- ED50 [1]: 0.07 µM
- ED50 [2]: 0.02 µM
- ED50 [3]: 0.12 µM
- ED50 [4]: 2.44 µM
- ED50 [5]: 0.11 µM

SMILES: CC(C)c1nc(CN(C)C(=O)N[C@H](C(=O)N[C@@H](Cc2ccccc2)C[C@H](O)[C@H](Cc2ccccc2)NC(=O)OCc2cncs2)C(C)C)cs1
- ED50 [1]: 0.98 µM
- ED50 [2]: 0.06 µM
- ED50 [3]: 0.41 µM
- ED50 [4]: 0.15 µM
- ED50 [5]: 2.47 µM

SMILES: O=C(NC1c2ccccc2C[C@H]1O)[C@H](OCc1ccc(F)c(F)c1)[C@H](O)[C@@H](O)[C@@H](OCc1ccc(F)c(F)c1)C(=O)N[C@H]1c2ccccc2C[C@H]1O (some centres undefined)
- ED50 [1]: 1.05 µM
- ED50 [2]: 0.13 µM
- Ki [6]: 3.9 nM
- ED50 [3]: 0.16 µM
- ED50 [4]: 0.3 µM
- ED50 [5]: 1.3 µM

SMILES: O=C(NC1c2ccccc2C[C@H]1O)[C@H](OCc1ccccc1)[C@H](O)[C@@H](O)[C@@H](OCc1ccccc1)C(=O)N[C@H]1c2ccccc2C[C@H]1O (some centres undefined)
- ED50 [1]: 0.46 µM
- ED50 [2]: 0.1 µM
- Ki [6]: 1.22 nM
- ED50 [3]: 0.07 µM
- ED50 [4]: 0.1 µM
- ED50 [5]: 1.28 µM

SMILES: O=C(NC1c2ccccc2C[C@H]1O)[C@H](OCc1ccccc1F)[C@H](O)[C@@H](O)[C@@H](OCc1ccccc1F)C(=O)N[C@H]1c2ccccc2C[C@H]1O (some centres undefined)
- ED50 [1]: 0.27 µM
- ED50 [2]: 0.05 µM
- Ki [6]: 3.26 nM
- ED50 [3]: 0.08 µM
- ED50 [4]: 0.21 µM
- ED50 [5]: 0.51 µM

SMILES: CC(C)(C)NC(=O)[C@@H]1C[C@@H]2CCCC[C@@H]2CN1C[C@@H](O)[C@H](Cc1ccccc1)NC(=O)[C@H](CC(N)=O)NC(=O)c1ccc2ccccc2n1
- ED50 [1]: 0.01 µM
- ED50 [2]: 0.01 µM
- ED50 [3]: 0.08 µM
- ED50 [4]: 0.03 µM
- ED50 [5]: 0.01 µM

SMILES: CNC(=O)[C@@H](NC(=O)[C@H](OCc1ccccc1)[C@H](O)[C@@H](O)[C@@H](OCc1ccccc1)C(=O)N[C@H](C(=O)NC)C(C)C)C(C)C
- ED50 [1]: 8.13 µM
- Ki [6]: 0.8 nM
- ED50 [3]: 6.1 µM
- ED50 [4]: > 15 µM
- EC50 [7]: 1320 nM
- ED50 [5]: > 15 µM

SMILES: CNC(=O)[C@@H](NC(=O)[C@H](OCc1c(F)cccc1F)[C@H](O)[C@@H](O)[C@@H](OCc1c(F)cccc1F)C(=O)N[C@H](C(=O)NC)C(C)C)C(C)C
- ED50 [1]: > 15 µM
- ED50 [2]: 1.35 µM
- Ki [6]: 1.73 nM
- ED50 [3]: 8.14 µM
- ED50 [4]: 7.14 µM
- ED50 [5]: > 15 µM

SMILES: CNC(=O)[C@@H](NC(=O)[C@H](OCc1ccccc1F)[C@H](O)[C@@H](O)[C@@H](OCc1ccccc1F)C(=O)N[C@H](C(=O)NC)C(C)C)C(C)C
- ED50 [1]: 9.34 µM
- ED50 [2]: 0.28 µM
- Ki [6]: 1.92 nM
- ED50 [3]: 0.63 µM
- ED50 [4]: 1.15 µM
- ED50 [5]: 7.45 µM

SMILES: O=C(NC1c2ccccc2C[C@H]1O)[C@H](OCc1cc(F)cc(F)c1)[C@H](O)[C@@H](O)[C@@H](OCc1cc(F)cc(F)c1)C(=O)N[C@H]1c2ccccc2C[C@H]1O (some centres undefined)
- ED50 [1]: 0.23 µM
- ED50 [2]: 0.05 µM
- Ki [6]: 5 nM
- ED50 [3]: 0.09 µM
- ED50 [4]: 0.24 µM
- ED50 [5]: 1.06 µM

SMILES: CNC(=O)[C@@H](NC(=O)[C@H](OCc1ccc(F)cc1F)[C@H](O)[C@@H](O)[C@@H](OCc1ccc(F)cc1F)C(=O)N[C@H](C(=O)NC)C(C)C)C(C)C
- ED50 [1]: 3.35 µM
- ED50 [2]: 0.72 µM
- Ki [6]: 1.12 nM
- ED50 [3]: 1.17 µM
- ED50 [4]: 0.48 µM
- ED50 [5]: 1.89 µM

SMILES: O=C(NC1c2ccccc2C[C@H]1O)[C@H](OCc1ccc(F)cc1)[C@H](O)[C@@H](O)[C@@H](OCc1ccc(F)cc1)C(=O)N[C@H]1c2ccccc2C[C@H]1O (some centres undefined)
- ED50 [1]: 1.13 µM
- ED50 [2]: 0.25 µM
- Ki [6]: 5.39 nM
- ED50 [4]: 0.56 µM
- ED50 [5]: 1.13 µM

SMILES: CNC(=O)[C@@H](NC(=O)[C@H](OCc1cccc(F)c1F)[C@H](O)[C@@H](O)[C@@H](OCc1cccc(F)c1F)C(=O)N[C@H](C(=O)NC)C(C)C)C(C)C
- ED50 [1]: 1.54 µM
- ED50 [2]: 0.66 µM
- Ki [6]: 1.28 nM
- ED50 [3]: 1.11 µM
- ED50 [4]: 0.34 µM
- ED50 [5]: 2.26 µM

SMILES: CNC(=O)[C@@H](NC(=O)[C@H](OCc1ccc(F)c(F)c1)[C@H](O)[C@@H](O)[C@@H](OCc1ccc(F)c(F)c1)C(=O)N[C@H](C(=O)NC)C(C)C)C(C)C
- ED50 [1]: 2.84 µM
- ED50 [2]: 0.67 µM
- Ki [6]: 1.98 nM
- ED50 [3]: 0.81 µM
- ED50 [4]: 0.85 µM
- ED50 [5]: 1.22 µM

SMILES: O=C(NC1c2ccccc2C[C@H]1O)[C@H](OCc1cc(F)ccc1F)[C@H](O)[C@@H](O)[C@@H](OCc1cc(F)ccc1F)C(=O)N[C@H]1c2ccccc2C[C@H]1O (some centres undefined)
- ED50 [1]: 0.16 µM
- ED50 [2]: 0.02 µM
- Ki [6]: 3.29 nM
- ED50 [3]: 0.08 µM
- ED50 [4]: 0.1 µM
- ED50 [5]: 0.71 µM

SMILES: CNC(=O)[C@@H](NC(=O)[C@H](OCc1ccc(F)cc1)[C@H](O)[C@@H](O)[C@@H](OCc1ccc(F)cc1)C(=O)N[C@H](C(=O)NC)C(C)C)C(C)C
- ED50 [1]: 7.82 µM
- ED50 [2]: 1.17 µM
- Ki [6]: 1.79 nM
- ED50 [3]: 3.65 µM
- ED50 [4]: 1.32 µM
- ED50 [5]: 0.97 µM

SMILES: CNC(=O)[C@@H](NC(=O)[C@H](OCc1cc(F)ccc1F)[C@H](O)[C@@H](O)[C@@H](OCc1cc(F)ccc1F)C(=O)N[C@H](C(=O)NC)C(C)C)C(C)C
- ED50 [1]: 10.7 µM
- ED50 [2]: 0.65 µM
- Ki [6]: 1.98 nM
- ED50 [3]: 1.38 µM
- ED50 [4]: 1.38 µM
- ED50 [5]: 10.9 µM

SMILES: CNC(=O)[C@@H](NC(=O)[C@H](OCc1cccc(F)c1)[C@H](O)[C@@H](O)[C@@H](OCc1cccc(F)c1)C(=O)N[C@H](C(=O)NC)C(C)C)C(C)C
- ED50 [1]: 1.84 µM
- ED50 [2]: 0.68 µM
- Ki [6]: 1.83 nM
- ED50 [3]: 1.04 µM
- ED50 [4]: 1.1 µM
- ED50 [5]: 1.69 µM

SMILES: CNC(=O)[C@@H](NC(=O)[C@H](OCc1cc(F)cc(F)c1)[C@H](O)[C@@H](O)[C@@H](OCc1cc(F)cc(F)c1)C(=O)N[C@H](C(=O)NC)C(C)C)C(C)C
- ED50 [1]: 1.32 µM
- ED50 [2]: 0.42 µM
- Ki [6]: 1.98 nM
- ED50 [3]: 1.64 µM
- ED50 [4]: 0.34 µM
- ED50 [5]: 1.4 µM

SMILES: O=C(NC1c2ccccc2C[C@H]1O)[C@H](OCc1cccc(F)c1F)[C@H](O)[C@@H](O)[C@@H](OCc1cccc(F)c1F)C(=O)N[C@H]1c2ccccc2C[C@H]1O (some centres undefined)
- ED50 [1]: 0.24 µM
- ED50 [2]: 0.03 µM
- Ki [6]: 4 nM
- ED50 [3]: 0.05 µM
- ED50 [4]: 0.06 µM
- ED50 [5]: 0.88 µM

SMILES: O=C(NC1c2ccccc2C[C@H]1O)[C@H](OCc1c(F)cccc1F)[C@H](O)[C@@H](O)[C@@H](OCc1c(F)cccc1F)C(=O)N[C@H]1c2ccccc2C[C@H]1O (some centres undefined)
- ED50 [1]: 0.31 µM
- ED50 [2]: 0.06 µM
- Ki [6]: 1.64 nM
- ED50 [3]: 0.13 µM
- ED50 [4]: 0.25 µM
- ED50 [5]: 1.39 µM

SMILES: O=C(NC1c2ccccc2C[C@H]1O)[C@H](OCc1ccc(F)cc1F)[C@H](O)[C@@H](O)[C@@H](OCc1ccc(F)cc1F)C(=O)N[C@H]1c2ccccc2C[C@H]1O (some centres undefined)
- ED50 [1]: 0.67 µM
- ED50 [2]: 0.11 µM
- Ki [6]: 1.65 nM
- ED50 [3]: 0.37 µM
- ED50 [4]: 0.25 µM
- ED50 [5]: 1.73 µM

SMILES: O=C(NC1c2ccccc2C[C@H]1O)[C@H](OCc1cccc(F)c1)[C@H](O)[C@@H](O)[C@@H](OCc1cccc(F)c1)C(=O)N[C@H]1c2ccccc2C[C@H]1O (some centres undefined)
- ED50 [1]: 0.18 µM
- ED50 [2]: 0.06 µM
- Ki [6]: 7.13 nM
- ED50 [3]: 0.95 µM
- ED50 [4]: 0.21 µM
- ED50 [5]: 0.53 µM
